Results published in ChEMBL document CHEMBL1158007, “Steroidal glycosides from the bulbs of Allium jesdianum” (J Nat Prod, 1999).
In brackets after ≈: the same amount, converted by molar mass.

What was measured:
[1] = system: Malme-3M; experiment: Growth inhibition of human MALME-3M cells after 72 hrs by MTT assay; assay type: functional
[2] = system: UO-31; experiment: Growth inhibition of human UO-31 cells after 72 hrs by MTT assay; assay type: functional; settings: UO-31, 72 h
[3] = system: SNB-75; experiment: Growth inhibition of human SNB-75 cells after 72 hrs by MTT assay; assay type: functional; settings: SNB-75, 72 h
[4] = system: HL-60; experiment: Cytotoxicity against human HL-60 cells after 72 hrs by MTT assay; assay type: functional, cell-based; settings: HL-60, 72 h
Procedure, shortened: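 HL-60 cells grown in RPMI 1640 with 10% FBS, L-glutamine, penicillin and streptomycin, seeded at 3 × 10^4 cells/mL, and preincubated 24 h at 37 °C in 5% CO2. Sample in EtOH-H2O (1:1) added to a final 0.01-10 µg/mL, with vehicle-only controls, for 72 h. MTT added for 4 h, then formazan dissolved in DMSO and read at 550 nm. IC50 taken from the dose-response curve.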

[5] = system: SW-620; experiment: Growth inhibition of human SW620 cells after 72 hrs by MTT assay; assay type: functional; settings: SW-620, 72 h
[6] = system: HT-29; experiment: Growth inhibition of human HT-29 cells after 72 hrs by MTT assay; assay type: functional; settings: HT-29, 72 h
[7] = system: UACC-257; experiment: Growth inhibition of human UACC-257 cells after 72 hrs by MTT assay; assay type: functional; settings: UACC-257, 72 h
[8] = system: A498; experiment: Growth inhibition of human A498 cells after 72 hrs by MTT assay; assay type: functional; settings: A498, 72 h
[9] = system: A549; experiment: Growth inhibition of human A549 cells after 72 hrs by MTT assay; assay type: functional; settings: A549, 72 h
[10] = system: UACC-62; experiment: Growth inhibition of human UACC-62 cells after 72 hrs by MTT assay; assay type: functional; settings: UACC-62, 72 h
[11] = system: K562; experiment: Growth inhibition of human K-562 cells after 72 hrs by MTT assay; assay type: functional; settings: K562, 72 h, read-out: LC50 (the source's name)
[12] = system: NCI-H23; experiment: Growth inhibition of human NCI-H23 cells after 72 hrs by MTT assay; assay type: functional; settings: NCI-H23, 72 h
[13] = system: OVCAR-4; experiment: Growth inhibition of human OVCAR-4 cells after 72 hrs by MTT assay; assay type: functional; settings: OVCAR-4, 72 h
[14] = system: KM12; experiment: Growth inhibition of human KM12 cells after 72 hrs by MTT assay; assay type: functional; settings: KM12, 72 h
[15] = system: SK-MEL-2; experiment: Growth inhibition of human SK-MEL-2 cells after 72 hrs by MTT assay; assay type: functional; settings: SK-MEL-2, 72 h
[16] = system: MDA-MB-231; experiment: Growth inhibition of human MDA-MB-231cells after 72 hrs by MTT assay; assay type: functional; settings: MDA-MB-231, 72 h
[17] = system: HOP-62; experiment: Growth inhibition of human HOP-62 cells after 72 hrs by MTT assay; assay type: functional; settings: HOP-62, 72 h
[18] = system: SR; experiment: Growth inhibition of human SR cells after 72 hrs by MTT assay; assay type: functional
[19] = system: SNB-19; experiment: Growth inhibition of human SNB-19 cells after 72 hrs by MTT assay; assay type: functional; settings: SNB-19, 72 h
[20] = system: SN12C; experiment: Growth inhibition of human SN12C cells after 72 hrs by MTT assay; assay type: functional; settings: read-out: LC50 (the source's name)
[21] = system: OVCAR-5; experiment: Growth inhibition of human OVCAR5 cells after 72 hrs by MTT assay; assay type: functional; settings: OVCAR-5, 72 h
[22] = read-out: LC50 (the source's name)

Compound: C[C@@H]1CC[C@@]2(OC1)O[C@H]1C[C@H]3[C@@H]4CC[C@H]5C[C@@H](O[C@@H]6O[C@H](CO)[C@H](O[C@@H]7O[C@H](CO)[C@@H](O)[C@H](O[C@@H]8OC[C@@H](O)[C@H](O)[C@H]8O)[C@H]7O[C@@H]7O[C@H](CO)[C@@H](O)[C@H](O)[C@H]7O)[C@H](O)[C@H]6O)[C@H](O)C[C@]5(C)[C@H]4CC[C@]3(C)[C@H]1[C@@H]2C
- GI50 [1]: 19 µM
- TGI [1]: 35 µM
- CC50 [1, 22]: 69 µM
- GI50 [2]: 2.4 µM
- TGI [2]: 12 µM
- CC50 [2, 22]: 50 µM
- GI50 [3]: 14 µM
- TGI [3]: 28 µM
- CC50 [3, 22]: 59 µM
- IC50 [4]: 1.5 µg/mL (≈ 1.43 µM)
- GI50 [5]: 1.7 µM
- TGI [5]: 19 µM
- CC50 [5, 22]: 78 µM
- GI50 [6]: 1.1 µM
- TGI [6]: 3.1 µM
- GI50 [7]: 17 µM
- TGI [7]: 36 µM
- CC50 [7, 22]: 71 µM
- GI50 [8]: 4.9 µM
- TGI [8]: 35 µM
- CC50 [8, 22]: < 100 µM
- GI50 [9]: 0.35 µM
- CC50 [9, 22]: < 100 µM
- GI50 [10]: 17 µM
- TGI [10]: 42 µM
- CC50 [10, 22]: < 100 µM
- CC50 [11]: < 100 µM
- GI50 [12]: 2 µM
- TGI [12]: 8.7 µM
- CC50 [12, 22]: 36 µM
- GI50 [13]: 2 µM
- TGI [13]: 4.6 µM
- CC50 [13, 22]: 13 µM
- GI50 [14]: 8.9 µM
- TGI [14]: 23 µM
- CC50 [14, 22]: 55 µM
- GI50 [15]: 5.5 µM
- TGI [15]: 19 µM
- CC50 [15, 22]: 48 µM
- GI50 [16]: 1.8 µM
- TGI [16]: 13 µM
- CC50 [16, 22]: 87 µM
- GI50 [17]: 1.2 µM
- TGI [17]: 2.8 µM
- CC50 [17, 22]: 6.2 µM
- GI50 [18]: 63 µM
- TGI [18]: < 100 µM
- CC50 [18, 22]: < 100 µM
- GI50 [19]: 12 µM
- TGI [19]: 27 µM
- CC50 [19, 22]: 60 µM
- CC50 [20]: < 100 µM
- GI50 [21]: 5 µM
- TGI [21]: 20 µM
- CC50 [21, 22]: 59 µM
